Measurements reported in ChEMBL document CHEMBL1126550, “Nanomolar-affinity, non-peptide oxytocin receptor antagonists” (J Med Chem, 1993).

How the values were obtained:
Vasopressin V2 receptor = Vasopressin V2 receptor (Rattus norvegicus, UniProt Q00788); assay: Inhibition of radioligand [3H]-AVP binding to the vasopressin V2 receptor in rat kidney tissue
Outline: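 [3H]AVP (80–90 Ci/mmol) at 2 nM competed on crude membranes from male rat kidney medulla (V2 sites). Equilibrium 30 min at 30 °C in 100 mM Tris-HCl, 5 mM MgCl2, 0.1% BSA, 50 μM PMSF, 50 μg/mL bacitracin, pH 8.0. Nonspecific binding with 10 μM unlabeled AVP. Glass-fiber filtration. IC50 by linear regression of % inhibition vs log concentration, seven concentrations.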

Oxytocin receptor = target: T1, Oxytocin receptor (Rattus norvegicus, UniProt P70536); assay: Inhibition of radioligand [3H]oxytocin binding at the oxytocin (OT) receptor in rat uterine tissue
T1 sequence (P70536 whole entry): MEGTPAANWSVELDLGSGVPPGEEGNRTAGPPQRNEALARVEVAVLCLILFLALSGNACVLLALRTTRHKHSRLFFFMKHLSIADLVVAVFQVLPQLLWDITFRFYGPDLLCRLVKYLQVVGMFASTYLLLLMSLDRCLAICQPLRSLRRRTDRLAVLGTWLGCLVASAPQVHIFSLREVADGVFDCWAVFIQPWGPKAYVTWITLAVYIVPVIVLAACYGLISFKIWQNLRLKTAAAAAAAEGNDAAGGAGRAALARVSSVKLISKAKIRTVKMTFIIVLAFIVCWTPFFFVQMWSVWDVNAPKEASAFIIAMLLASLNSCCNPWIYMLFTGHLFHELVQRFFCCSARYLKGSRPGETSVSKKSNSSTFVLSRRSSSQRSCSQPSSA
Outline: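 Uteri taken from rats given diethylstilbestrol dipropionate (0.3 mg/kg ip, 18–24 h before), crude membranes. 1 nM [3H]OT (30–60 Ci/mmol), equilibrium 60 min at 22 °C in 50 mM Tris-HCl, 5 mM MgCl2, 0.1% BSA, pH 7.4. Nonspecific binding with 1 mM unlabeled OT. Filtered on glass fiber. Initial single-concentration screen, then IC50 from seven concentrations by linear regression.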

Vasopressin V1 receptor = Vasopressin V1 receptor (Rattus norvegicus, UniProt P48974+P30560); assay: Inhibition of radioligand [3H]AVP binding to the vasopressin V1 receptor in rat liver tissue
Outline: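 Crude membranes from male rat liver (V1 sites) competed with 1 nM [3H]AVP (80–90 Ci/mmol). Equilibrium 30 min, 30 °C, buffer 100 mM Tris-HCl, 5 mM MgCl2, 0.1% BSA, 50 μM PMSF, 50 μg/mL bacitracin, pH 8.0. 10 μM unlabeled AVP for nonspecific binding. Filtration through glass-fiber filters. IC50 from linear regression over seven concentrations.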

Chain of Vasopressin V2 receptor (Q00788 whole entry): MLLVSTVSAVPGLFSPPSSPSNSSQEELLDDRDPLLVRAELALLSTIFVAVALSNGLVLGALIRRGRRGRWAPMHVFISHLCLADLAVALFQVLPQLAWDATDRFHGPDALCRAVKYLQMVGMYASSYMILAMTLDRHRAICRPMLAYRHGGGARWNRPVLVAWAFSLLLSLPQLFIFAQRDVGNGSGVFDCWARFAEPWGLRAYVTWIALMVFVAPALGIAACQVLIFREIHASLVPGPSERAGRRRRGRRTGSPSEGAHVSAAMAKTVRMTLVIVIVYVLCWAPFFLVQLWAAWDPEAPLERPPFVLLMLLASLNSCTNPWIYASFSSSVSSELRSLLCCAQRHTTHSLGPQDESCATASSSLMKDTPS

Row | SMILES | IC50 (Vasopressin V2 receptor) [µM] | IC50 (Oxytocin receptor) [µM] | IC50 (Vasopressin V1 receptor) [µM]
1 | CC1NC(=O)N([C@H]2C[C@H]3CC[C@]2(CS(=O)(=O)N2CCC4(CCc5ccccc54)CC2)C3(C)C)C1=O (stereo not given in full) | 2.1 | 0.014 | 0.71
2 | CCCS(=O)(=O)N[C@H]1C[C@H]2CC[C@]1(CS(=O)(=O)N1CCC3(CCc4ccccc43)CC1)C2(C)C | 10 | 0.31 | > 1
3 | CC(C(=O)N[C@H]1C[C@H]2CC[C@]1(CS(=O)(=O)N1CCC3(CCc4ccccc43)CC1)C2(C)C)c1cn(C)cn1 (stereo not given in full) | > 3 | 0.06 | 3
4 | CC1(C)[C@@H]2CC[C@@]1(CS(=O)(=O)N1CCC3(CCc4ccccc43)CC1)[C@@H](N1C(=O)C3CCC(=N)N3C1=O)C2 (stereo not given in full) | 3.8 | 0.021 | 1.1
5 | CC1(C)[C@@H]2CC[C@@]1(CS(=O)(=O)N1CCC3(CCc4ccccc43)CC1)[C@@H](N1C(=O)NC(Cc3cccnc3)C1=O)C2 (stereo not given in full) | > 0.3 | 0.036 | > 0.3
6 | CC1(C)[C@@H]2CC[C@@]1(CS(=O)(=O)N1CCC3(CCc4ccccc43)CC1)[C@@H](N1CCNC1=O)C2 | > 3 | 0.1 | > 0.3
7 | CC(C)[C@@H](N)C(=O)N[C@H]1C[C@H]2CC[C@]1(CS(=O)(=O)N1CCC3(CCc4ccccc43)CC1)C2(C)C | > 3 | 0.11 | 3
8 | CC1(C)[C@@H]2CC[C@@]1(CS(=O)(=O)N1CCC3(CCc4ccccc43)CC1)[C@@H](NC(=O)CC1CCCNC1)C2 (stereo not given in full) | 12 | 0.13 | 1.5
9 | CC1(C)[C@@H]2CC[C@@]1(CS(=O)(=O)N1CCC3(CCc4ccccc43)CC1)[C@@H](NC(=O)C1CNC(=O)N1)C2 (stereo not given in full) | > 3 | 0.092 | > 3
10 | CC1(C)[C@@H]2CC[C@@]1(CS(=O)(=O)N1CCC3(C=Cc4ccccc43)CC1)[C@@](O)(CNC(=O)C1CN3CCC1CC3)C2 (stereo not given in full) | 6.1 | 0.057 | 0.47
11 | CCN(CC)C(CCS(C)(=O)=O)C(=O)N[C@H]1C[C@H]2CC[C@]1(CS(=O)(=O)N1CCC3(CCc4ccccc43)CC1)C2(C)C (stereo not given in full) | 1.5 | 0.03 | 2.1
12 | CC1(C)[C@@H]2CC[C@@]1(CS(=O)(=O)N1CCC3(CCc4ccccc43)CC1)[C@@H](N1C(=O)NC(=O)C1=O)C2 | 16 | 0.18 | 9.2
13 | CN1CC(=O)N([C@H]2C[C@H]3CC[C@]2(CS(=O)(=O)N2CCC4(CCc5ccccc54)CC2)C3(C)C)C1=O | 2.7 | 0.014 | 0.96
14 | CC(C)C[C@@H](N)C(=O)N[C@H]1C[C@H]2CC[C@]1(CS(=O)(=O)N1CCC3(CCc4ccccc43)CC1)C2(C)C | > 3 | 0.58 | > 3
15 | CC1(C)[C@@H]2CC[C@@]1(CS(=O)(=O)N1CCC3(CCc4ccccc43)CC1)[C@@H](NC(=O)C(CCS(C)(=O)=O)NC(=O)CN)C2 (stereo not given in full) | 1.1 | 0.0041 | 0.44
16 | CC1(C)[C@@H]2CC[C@@]1(CS(=O)(=O)N1CCC3(CCc4ccccc43)CC1)[C@@H](N1C(=O)NC(CNc3n[nH]c(N)n3)C1=O)C2 (stereo not given in full) | 0.45 | 0.0067 | 0.12
17 | CC1(C)[C@@H]2CC[C@@]1(CS(=O)(=O)N1CCC3(CCc4ccccc43)CC1)[C@@H](NC(=O)Cc1nnn[nH]1)C2 | > 3 | 0.22 | > 3
18 | CC1(C)[C@@H]2CC[C@@]1(CS(=O)(=O)N1CCC3(CCc4ccccc43)CC1)[C@@H](N1C(=O)CC(CC(=O)Nc3nn[nH]n3)C1=O)C2 (stereo not given in full) | 2.4 | 0.013 | 0.77
19 | CC1(C)[C@@H]2CC[C@@]1(CS(=O)(=O)N1CCC3(CCc4ccccc43)CC1)[C@@H](N1C(=O)CCC1=O)C2 | 1.7 | 0.011 | 0.91
20 | CC1(C)[C@@H]2CC[C@@]1(CS(=O)(=O)N1CCC3(CCc4ccccc43)CC1)[C@@H](NC(=O)Cn1cnnn1)C2 | 10 | 0.14 | > 1

Further lines, results first:

Row | IC50 (Vasopressin V2 receptor) [µM] | IC50 (Oxytocin receptor) [µM] | IC50 (Vasopressin V1 receptor) [µM] | SMILES
21 | > 3 | 0.11 | 3 | CC1(C)[C@@H]2CC[C@@]1(CS(=O)(=O)N1CCC3(C=Cc4ccccc43)CC1)[C@@](O)(CN1C(=O)CCC1=O)C2
22 | 13 | 0.83 | 5.1 | CC1(C)[C@@H]2CC[C@@]1(CS(=O)(=O)N1CCC3(CCc4ccccc43)CC1)[C@H](NC(=O)Cc1c[nH]cn1)C2
23 | > 3 | 0.17 | > 3 | CC1(C)[C@@H]2CC[C@@]1(CS(=O)(=O)N1CCC3(CCc4ccccc43)CC1)[C@@H](NC(=O)Cc1csc(N)n1)C2
24 | 3 | 0.09 | > 0.3 | CC1(C)[C@@H]2CC[C@@]1(CS(=O)(=O)N1CCC3(C=Cc4ccccc43)CC1)[C@@](O)(CNC(=O)[C@@H](N)CCC(N)=O)C2
25 | 20 | 0.15 | 5.2 | CC1(C)[C@@H]2CC[C@@]1(CS(=O)(=O)N1CCC3(CCc4ccccc43)CC1)[C@@H](NC(=O)/C=C/c1c[nH]cn1)C2
26 | 10 | 0.12 | > 1 | CC1(C)[C@@H]2CC[C@@]1(CS(=O)(=O)N1CCC3(CCc4ccccc43)CC1)[C@@H](NC(=O)Cc1ccncc1)C2
27 | 4.5 | 0.053 | 0.89 | CC1(C)[C@@H]2CC[C@@]1(CS(=O)(=O)N1CCC3(C=Cc4ccccc43)CC1)[C@@](O)(CNC(=O)Cc1cccnc1)C2
28 | 10 | 1 | > 1 | CC1(C)[C@@H]2CC[C@@]1(CS(=O)(=O)N1CCC3(CCc4ccccc43)CC1)[C@H](NC(=O)Cc1ccccc1)C2
29 | 6.2 | 0.08 | 1.7 | CC1(C)[C@@H]2CC[C@@]1(CS(=O)(=O)N1CCC3(CCc4ccccc43)CC1)[C@@H](NC(=O)C(N)CCCO)C2 (stereo not given in full)
30 | 9.4 | 0.065 | 4.5 | Cn1cnc(CC(=O)N[C@H]2C[C@H]3CC[C@]2(CS(=O)(=O)N2CCC4(CCc5ccccc54)CC2)C3(C)C)c1
31 | 23 | 0.22 | 4.6 | CC1(C)[C@@H]2CC[C@@]1(CS(=O)(=O)N1CCC3(C=Cc4ccccc43)CC1)[C@@](O)(CCNC(=O)c1ccccc1)C2
32 | 15 | 0.11 | 8.1 | CC1(C)[C@@H]2CC[C@@]1(CS(=O)(=O)N1CCC3(CCc4ccccc43)CC1)[C@@H](NC(=O)Cc1[nH]cnc1Br)C2
33 | > 3 | 1.2 | > 3 | CC1(C)[C@H]2CC[C@]1(CS(=O)(=O)N1CCC3(CCc4ccccc43)CC1)[C@H](NC(=O)Cc1c[nH]cn1)C2
34 | 13 | 0.45 | 3.2 | CC1(C)[C@@H]2CC[C@@]1(CS(=O)(=O)N1CCC3(CCc4ccccc43)CC1)/C(=N\O)C2
35 | > 1 | 0.12 | > 1 | CC1(C)[C@@H]2CC[C@@]1(CS(=O)(=O)N1CCC3(C=Cc4ccccc43)CC1)[C@@](O)(CCNC(=O)c1ccccn1)C2
36 | > 3 | 0.15 | 3 | CC1(C)[C@@H]2CC[C@@]1(CS(=O)(=O)N1CCC3(CCc4ccccc43)CC1)[C@@](O)(CN1CCCC1=O)C2
37 | > 3 | 0.48 | > 3 | CC1(C)[C@@H]2CC[C@@]1(CS(=O)(=O)N1CCC3(C=Cc4ccccc43)CC1)[C@@](O)(CNC(=O)CC13CC4CC(CC(C4)C1)C3)C2
38 | > 3 | 0.46 | > 3 | CC1(C)[C@@H]2CC[C@@]1(CS(=O)(=O)N1CCC3(CCc4ccccc43)CC1)[C@@H](NC(N)=O)C2
39 | 6 | 0.097 | 1.9 | CC1(C)[C@@H]2CC[C@@]1(CS(=O)(=O)N1CCC3(C=Cc4ccccc43)CC1)[C@@](O)(CCNC(=O)c1cccnc1)C2
40 | > 3 | 0.18 | > 3 | CC1(C)[C@@H]2CC[C@@]1(CS(=O)(=O)N1CCC3(CCc4ccccc43)CC1)[C@@H](NC(=O)CCc1cccnc1)C2
